Experiments:
[1] = system: dengue virus type 2; assay: Antiviral activity against Dengue virus 2 infected in hamster BHK-21 cells incubated for 48 hrs by renilla luciferase based assay; format: functional, organism-based; conditions: BHK-21, 48 h
In short: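 DENV-2 replicon-bearing BHK-21 cells (DENV2-BHK); replication read out with a Renilla luciferase assay system; EC50 calculated by nonlinear regression.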

[2] = system: Influenza A virus; assay: (§1) Antiviral activity against Influenza A virus A/Puerto Rico/8/34 (H1N1) infected in MDCK cells assessed as reduction in virus-induced cytopathic effect pre-infected with cells for 1 hrs followed by compound addition and measured after 3 days by fluorescein diacetate-based cell viability assay; format: functional, organism-based
[3] = system: SARS-CoV-2; assay: (§2) Antiviral activity against SARS-CoV-2 (hCoV-19/Korea/KCDC-06/2020) infected in African green monkey Vero cells preincubated with cells for 24 hrs followed by viral infection and measured after 24 hrs by DAPI-staining based fluorescence assay; format: functional, organism-based; conditions: Severe acute respiratory syndrome coronavirus 2, hCoV-19/Korea/KCDC-06/2020, Vero
[4] = system: Influenza B virus; assay: (§3) Antiviral activity against Influenza B virus B/Lee/40 infected in MDCK cells assessed as reduction in virus-induced cytopathic effect pre-infected with cells for 1 hrs followed by compound addition and measured after 3 days by fluorescein diacetate-based cell viability assay; format: functional, organism-based; conditions: B/Lee/40, MDCK
[5] = system: MDCK; assay: (§4) Cytotoxicity against MDCK cells assessed as reduction in cell viability measured for 48 hrs by MTT assay; format: toxicity, cell-based, Canis lupus familiaris; conditions: dog, mdck, 48 h
In short: (§5)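 Viability of non-infected or infected cells (Vero CCL-81 or MDCK CCL-34) measured by MTT; CC50 calculated by nonlinear regression.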

[6] = system: Influenza A virus; assay: (§6) Antiviral activity against Influenza A virus A/Hong Kong/8/68 (H3N2) infected in MDCK cells assessed as reduction in virus-induced cytopathic effect pre-infected with cells for 1 hrs followed by compound addition and measured after 3 days by fluorescein diacetate-based cell viability assay; format: functional, organism-based
[7] = system: Vero; assay: (§7) Cytotoxicity against African green monkey Vero cells assessed as reduction in cell viability incubated for 24 hrs by MTT assay; format: toxicity, cell-based; conditions: chlorocebus sabaeus, vero, 24 h; in short: as §5
[8] = (§8) Cytotoxicity against hamster BHK-21 cells incubated for 4 days by MTS assay; format: toxicity, cell-based, Mesocricetus auratus; conditions: BHK-21 cells, time 4 day
[9] = as §7; format: toxicity, cell-based; conditions: chlorocebus sabaeus, Vero cells; in short: as §5
[10] = system: SARS-CoV-2; assay: as §2, with “Potency index, ratio of MK-4482 EC50 to test compound EC50 for antiviral activity against antiviral” for “Antiviral”; format: functional, Severe acute respiratory syndrome coronavirus 2; conditions: time 48 hrs
[11] = system: Influenza A virus; assay: as §1, with “Potency index, ratio of ribavirin EC50 to test compound EC50 for antiviral” for “Antiviral”; format: functional; conditions: time 3 day
[12] = system: Influenza B virus; assay: as §3, with “Potency index, ratio of MK-4482 EC50 to test compound EC50 for antiviral” for “Antiviral”; format: functional; conditions: time 3 day
[13] = system: SARS-CoV-2; assay: as §2, with “Potency index, ratio of beta-D-N4-hydroxycytidine EC50 to test compound EC50 for antiviral activity against antiviral” for “Antiviral”; format: functional, Severe acute respiratory syndrome coronavirus 2; conditions: time 48 hrs
[14] = system: Influenza B virus; assay: as §3, with “Potency index, ratio of T-705 EC50 to test compound EC50 for antiviral” for “Antiviral”; format: functional; conditions: time 3 day
[15] = system: Influenza B virus; assay: as §3, with “Potency index, ratio of ribavirin EC50 to test compound EC50 for antiviral” for “Antiviral”; format: functional; conditions: time 3 day
[16] = system: SARS-CoV-2; assay: as §2, with “Potency index, ratio of remdesivir EC50 to test compound EC50 for antiviral” for “Antiviral”; format: functional, Severe acute respiratory syndrome coronavirus 2; conditions: time 48 hrs
[17] = system: dengue virus type 2; assay: Potency index, ratio of […] for antiviral activity against Dengue virus 2 infected in hamster BHK-21 cells incubated for 48 hrs by renilla luciferase based assay; format: functional
[18] = system: dengue virus type 2; assay: Potency index, ratio of MK-4482 EC50 to test compound EC50 for antiviral activity against Dengue virus 2 infected in hamster BHK-21 cells incubated for 48 hrs by renilla luciferase based assay; format: functional
[19] = system: BHK-21; assay: as §8; format: toxicity, cell-based, Mesocricetus auratus; conditions: bhk-21, 96 h, time 4 day
[20] = system: Influenza A virus; assay: as §6, with “Potency index, ratio of ribavirin EC50 to test compound EC50 for antiviral” for “Antiviral”; format: functional; conditions: time 3 day
[21] = as §4; format: toxicity, cell-based, Canis lupus familiaris; conditions: dog, MDCK cells; in short: as §5

| Compound | EC50 [1] [µM] | EC50 [2] [µM] | EC50 [3] [µM] | EC50 [4] [µM] | CC50 [5] [µM] | EC50 [6] [µM] | CC50 [7] [µM] | CC50 at 96 h [8] [µM] | other results |
| --- | --- | --- | --- | --- | --- | --- | --- | --- | --- |
| CCOC(=O)CNc1ccn([C@@H]2O[C@H](CO)[C@@H](O)[C@H]2O)c(=O)n1 | 100 | > 100 | > 100 | > 100 | > 100 | > 100 | > 100 | 100 | – |
| CCC(CC)COC(=O)[C@H](C)N[P@](=O)(OC[C@H]1O[C@@](C#N)(c2ccc3c(N)ncnn23)[C@H](O)[C@@H]1O)Oc1ccccc1 | – | – | – | – | – | – | – | – | CC50 at 24 h [9]: > 100 µM |
| NC12CC3CC(CC(C3)C1)C2 [AMANTADINE] | – | > 100 | – | > 100 | – | 6.4 | – | – | – |
| CC(C)(C)OC(=O)NNc1ccn([C@@H]2O[C@H](CO)[C@@H](O)[C@H]2O)c(=O)n1 | 100 | > 100 | > 100 | > 100 | > 100 | > 100 | > 100 | 100 | – |
| CCOC(=O)[C@H](Cc1ccccc1)Nc1ccn([C@@H]2O[C@H](CO)[C@@H](O)[C@H]2O)c(=O)n1 | 100 | > 100 | > 100 | > 100 | > 100 | > 100 | > 100 | 100 | – |
| CC(C)C(=O)ONc1ccn([C@@H]2O[C@H](CO)[C@@H](O)[C@H]2O)c(=O)n1 | 3.95 | 5.8 | 3.5 | 3.4 | – | 7.3 | – | – | Ratio EC50 [10]: 3.4; Ratio EC50 [11]: 6; Ratio EC50 [12]: 7; Ratio EC50 [13]: >4.7; Ratio EC50 [14]: 2; Ratio EC50 [15]: 10; Ratio EC50 [16]: 3; Ratio EC50 [17]: 3; Ratio EC50 [18]: 5.9; CC50 [19]: 10.8 µM; Ratio EC50 [20]: 5 |
| NC(=O)c1ncn([C@@H]2O[C@H](CO)[C@@H](O)[C@H]2O)n1 [RIBAVIRIN] | 1.16 | – | – | 33.3 | – | – | – | – | CC50 at 48 h [21]: > 100 µM; CC50 [19]: 5.46 µM |
| CCOC(=O)[C@H](C)Nc1ccn([C@@H]2O[C@H](CO)[C@@H](O)[C@H]2O)c(=O)n1 | 100 | > 100 | > 100 | > 100 | > 100 | > 100 | > 100 | 100 | – |
| NNc1ccn([C@@H]2O[C@H](CO)[C@@H](O)[C@H]2O)c(=O)n1 | 100 | > 100 | > 100 | > 100 | > 100 | > 100 | > 100 | 100 | – |
| O=c1nc(NCCO)ccn1[C@@H]1O[C@H](CO)[C@@H](O)[C@H]1O | 100 | > 100 | > 100 | > 100 | – | > 100 | – | 100 | CC50 at 48 h [21]: > 100 µM; CC50 at 24 h [9]: > 100 µM |
| O=c1nc(NO)ccn1[C@@H]1O[C@H](CO)[C@@H](O)[C@H]1O [N-HYDROXYCYTIDINE] | 2.84 | 1.7 | > 16.5 | < 1.2 | > 100 | 2.3 | 16.5 | – | CC50 [19]: 5.75 µM |
| NC(=O)c1nc(F)cnc1O | – | 3.2 | – | 7.6 | – | 8.5 | – | – | – |
| CC(C)C(=O)OC[C@H]1O[C@@H](n2ccc(NO)nc2=O)[C@H](O)[C@@H]1O [MOLNUPIRAVIR] | 23.4 | 6.6 | 11.8 | 23.8 | – | 6 | – | – | CC50 [19]: 42.2 µM |
| CCOC(=O)[C@H](CC(C)C)Nc1ccn([C@@H]2O[C@H](CO)[C@@H](O)[C@H]2O)c(=O)n1 | 100 | > 100 | > 100 | > 100 | > 100 | > 100 | > 100 | 100 | – |
